Rce1 inh = blocks yeast Ras-converting enzyme | Q03530 | yeast membranes, quenched prenylated peptide cleavage fluorescence | calls only | hit rate 0.27% among 290,000 | AID 2563;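 active = fall in fluorescence gain of 50% or more versus controls, with final raw signal at or below 3038400; inconclusive = same 50% fall but final raw signal above 3038400; inactive = fall in fluorescence gain under 50%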;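 note: plate controls were neutral control wells for no effect and wells lacking membranes for full effect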
pCIP destab = p/CIP protein destabilization | Q05BA5 | F442A p/CIP-EGFP cells, EGFP fluorescence, 16 h | decrease of EGFP signal, % at 10 µM | hit rate 0.01% among 290,000;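 active = EGFP signal decrease of at least 30% at 10 µM or well 3 SD below plate mean, unless failing retest; inactive = the rest, including hits failing retest or dose response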
proCasp7 act = counter-screen for procaspase-3 activators: activators of human procaspase-7 | activation, % at 8.5 µM | hit rate 0.093% among 330,000 | recombinant procaspase-7, Ac-DEVD-pNA absorbance 405 nm; D23A/D198A/D206A triple mutant, cannot self-cleave; scale: DMSO 0, 5 µM enzyme 100;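 active = percent activation above the screen-wide mean plus 3 SD, cut at about 25% in these data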
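System: Procaspase-7 triple mutant (PC-7 D3A); measure: % activation from two-timepoint absorbance difference, scaled to controls; times: 1 h compound preincubation, 2 h substrate cleavage, 25 °C; also added: Ac-DEVD-pNA substrate, 400 µM as added; measured by: Epi-absorbance of released pNA at 405 nm, two timepoints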
Lipid droplet = hepatic lipid droplet formation modulation; inhibition, % at 6.5 µM; hit rate 0.4% among 240,000; AID 1656; AML12 mouse hepatocytes, oleate lipid droplets, BODIPY imaging;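 active = lipid droplet intensity inhibited by at least 50%, with more than 500 cells counted; inconclusive = wells with under 300 cells, treated as cytotoxic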
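Assay system: AML12 hepatocytes (mouse) / Also added: 100 µM oleic acid challenge / Times: overnight treatment with compound plus oleate / Detection: high-content imaging of BODIPY-stained droplets and DAPI nuclei / Evaluation: % inhibition of lipid droplet signal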
FXN GAA850 act = frataxin GAA850 promoter activation. hit rate 0.56% among 360,000. HEK293 lucGAA850 FXN promoter luciferase reporter, 24 h; percent of 10 µM SAHA response. activation, % at 6 µM;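 active = activation above the average of all compounds screened plus 3 SD, cutoff fixed separately per campaign, cut at about 7.5% in these data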;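 note: 0% = DMSO wells and 100% = 10 µM SAHA wells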
procasp3 activ = procaspase-3 (human) activation; P42574; recombinant procaspase-3 D3A, Ac-DEVD-pNA absorbance 405 nm; activation, % at 8.5 µM; hit rate 0.11% among 330,000; AID 463141;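 active = activation above the mean of all tested compounds plus 3 SD, cut at about 21% in these data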;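 note: 0% = DMSO alone and 100% = DMSO wells spiked with extra 5 µM PC-3 D3A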
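Test system: Procaspase-3 D3A mutant; medium: Zinc-free HEPES/NaCl buffer with 0.01% Triton X-100 at pH 7.4; reagent: DEVD-pNA substrate; doses: one concentration, 8.5 µM nominal, 0.8% DMSO; times: 1 h preincubation plus 2 h reaction at 25 °C; signal: Epi-absorbance at 405 nm of released p-nitroaniline, 0 and 120 min; replicates: singlicate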
Hep lipid conf = confirmation of inhibitors of hepatic lipid droplet formation; shares compounds with Lipid droplet; AML12 mouse hepatocytes, BODIPY lipid droplet imaging; droplets induced with 100 µM oleic acid; inhibition, % at 5.2 µM; hit rate 65% among 870; AID 463183;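 active = inhibition of lipid droplet metric at least 50%, with more than 300 cells in each of four replicates; inconclusive = wells under 300 cells, flagged as toxic or low count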;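 note: plate controls were DMSO with oleic acid for no effect and 5 µM Triacsin-C for full effect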
AML12 tox img = AML12 hepatocyte cytotoxicity (counter-screen). AML12 mouse hepatocytes, DAPI nuclear morphology cytotoxicity imaging; stronger effect = higher value; cells fed 100 µM oleate overnight. hit rate 3% among 870. AID 463200. shares compounds with Lipid droplet. z-score at 5 µM; in the data active = z-score above about 6.3;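 note: compound exposure lasted overnight at 37 °C before fixation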
AML12 tox conf = AML12 hepatocyte cytotoxicity, confirmed | AID 463219 | cytotoxicity, % at 50 µM | shares compounds with Lipid droplet | 530 tested, under 10 active | AML12 mouse hepatocyte viability, ATP luminescence; cells loaded with 100 µM oleic acid;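 active = cytotoxicity above 50% in each of four replicates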;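 note: compound exposure lasted overnight at 37 °C before the ATP read; 0% = DMSO-treated cells and 100% = wells with no cells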
proCasp7 act trip = counter-screen: procaspase-7 (human) activation in triplicate; AID 488941; recombinant procaspase-7, Ac-DEVD-pNA absorbance; asp23/198/206-to-Ala mutant, cannot self-cleave; activation, % at 8.5 µM; 210 tested, under 10 active; shares compounds with procasp3 activ;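 active = mean activation above a set limit taken from an earlier procaspase-7 screen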;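 note: 0% = DMSO wells and 100% = DMSO plus 5 µM procaspase-7 enzyme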
procasp3 conf = procaspase-3 (human) activation, confirmed; AID 488954; activation, % at 8.5 µM; recombinant PC-3 D3A, Ac-DEVD-pNA absorbance 405 nm; 100% is higher-enzyme control; hit rate 10% among 210; shares compounds with procasp3 activ;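 active = mean activation above a set limit carried over from the earlier primary screen, cut at about 22% in these data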
GAA30 counter = counter-screen for GAA850 frataxin promoter activators: GAA30 promoter activation | shares compounds with FXN GAA850 act | HEK293 lucGAA30 FXN promoter luciferase, 24 h; DMSO = 0%, 5 µM ipriflavone = 100% | activation, % at 6 µM | hit rate 66% among 1,900 | AID 588350;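 active = mean activation above the mean of solvent-only control wells plus 3 SD, cut at about 22% in these data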;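 note: counterscreen of GAA850 promoter hits where activity marks nonselective or luminescence artifacts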
GAA850 confirm = GAA850 FXN promoter activation confirmation. HEK293 lucGAA850 FXN promoter luciferase reporter, 24 h; 100% = activation by SAHA. shares compounds with FXN GAA850 act. activation, % at 6 µM. hit rate 86% among 1,900;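 active = mean activation above a set limit taken from the primary screen, cut at about 8% in these data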;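 note: 0% = DMSO wells and 100% = 10 µM SAHA wells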
Numbers without * were called inactive; i = inactive; ? = inconclusive; / = not tested or not shown. Sampled rows, rich in hits. Any-hit rate of the full collection: about 1.2%.

SMILES | Rce1 inh | pCIP destab | proCasp7 act | Lipid droplet | FXN GAA850 act | procasp3 activ | proCasp7 act trip | procasp3 conf | others
CCc1nc2ccc(C(=O)NCc3ccc(OC)cc3)cn2c1N(C)CCC(C)C | / | / | / | / | -2 | / | / | /
CCCCN(C(=O)CSCC(=O)Nc1cccc(C)c1)c1c(N)n(Cc2ccccc2)c(=O)[nH]c1=O | i | / | 2 | / | 0 | 24* | 1 | 3
O=C(COC(=O)c1ccc2c(c1)OCCO2)NC1CCCCC1 | / | / | -10 | / | 1 | -6 | / | /
CC(C)=CCc1cc(-c2oc3cc(O)cc(O)c3c(=O)c2O)ccc1O | i | / | 12 | / | 1 | 22* | 3 | 1
COc1ccc(OC)c(C2=Nn3c(nnc3C3CCCCC3)SC2)c1 | i | -3 | 7 | -5 | 2 | -2 | / | /
Cc1cc(OCC(=O)Nc2ccc(N3CCN(C)CC3)cc2)ccc1Cl | i | -6 | 9 | -1 | 3 | 0 | / | /
CC(OC(=O)c1cc(=O)[nH]c2ccccc12)C(=O)c1ccccc1 (centres undefined) | i | -10 | 13 | 3 | -1 | 22* | 2 | 7
CNc1ccccc1C(=O)OCC(C)=O | i | 2 | 22 | 1 | 1 | 22* | 17 | 24*
O=C(NCc1ccco1)c1ccc(Cn2c(=O)c3ccccc3n(Cc3ccc(Cl)cc3)c2=O)cc1 | / | -4 | 7 | 56* | 14* | -2 | / | / | Hep lipid conf=48;AML12 tox img=-0.48;GAA30 counter=22*;GAA850 confirm=14*
Cc1sc2ncnc(SCC(=O)Nc3ccc(S(=O)(=O)N4CCOCC4)cc3)c2c1C | / | / | 4 | / | 1 | 23* | 0 | 2
Cc1cc(C)cc(C(=O)Nc2c3c(nn2C(C)(C)C)CS(=O)(=O)C3)c1 | i | -3 | 2 | -5 | 0 | 22* | 0 | 5
Cc1ccc([C@H]2N[C@]3(CCCN(Cc4ccc(Br)cc4)C3=O)[C@H]3C(=O)N(Cc4ccccc4)C(=O)[C@@H]23)cc1 | / | / | / | / | -8 | / | / | /
Cc1ccc(N2CCN(CC(O)COc3ccccc3)CC2)cc1 (centres undefined) | i | 2 | 6 | -7 | 4 | 28* | 3 | 2
N#Cc1cccc(NC(=O)c2cc(C3CCCCN3S(=O)(=O)c3ccccc3)on2)c1 (centres undefined) | / | / | / | / | -1 | / | / | /
COc1ccc(Oc2c(OC)cc(NCc3ccc(CN)cc3)c3ncccc23)cc1 | / | / | / | / | 1 | / | / | /
CC(=O)c1ccc(NS(=O)(=O)c2cccc3cccnc23)cc1 | / | / | / | / | 3 | / | / | /
CCCc1[nH]nc2c1C(c1cccc(OC(=O)c3ccco3)c1)C(C#N)=C(N)O2 (centres undefined) | i | -4 | 9 | -36 | 0 | 21* | 0 | 4
Cc1cc2nc(-c3ccccc3)cc(=O)n2[nH]1 | i | 4 | 3 | -13 | 3 | 23* | 0 | 3
CCCn1c2ccccc2c2nnc(SCC(=O)Nc3nnc(CC(=O)OCC)s3)nc21 | i | 8 | 8 | 6 | -1 | 84* | 3 | 4
O=c1[nH]c(N/N=C\c2ccc(F)cc2)nc2ccccc12 | / | -1 | 22 | 2 | 6 | 30* | 1 | -1
O=C(NCc1ncc(C(F)(F)F)cc1Cl)Nc1ccccc1 | i | -1 | -6 | / | 4 | 3 | / | /
COc1ccc(NC(=O)C2Cc3c(-c4cccc(NC(C)=O)c4)ccnc3O2)cn1 (centres undefined) | / | / | / | / | -3 | / | / | /
CCN(CC)c1ccc(/C=N/NC(=S)NCc2ccco2)cc1 | i | -12 | 14 | 12 | -1 | 27* | 2 | 31*
COC(=O)Cc1ccc(OC2(C)CCN(Cc3ccccc3OC(F)F)C2)cc1 (centres undefined) | / | / | / | / | 3 | / | / | /
CC(C)C(N)c1csc(NC(=O)Nc2ccc(OC(F)(F)F)cc2)n1 (centres undefined) | / | / | / | / | -1 | / | / | /
SMILES | Rce1 inh | pCIP destab | proCasp7 act | Lipid droplet | FXN GAA850 act | procasp3 activ | proCasp7 act trip | procasp3 conf | others
CC1CCN(CCCNC(=O)COc2cc(=O)n(C)c3ccccc23)CC1 | i | 6 | 4 | / | 1 | 38* | 1 | 5
COc1ccc(-n2c(=O)c3ccccc3n(CC(=O)Nc3cc(C)on3)c2=O)cc1OC | i | -6 | -12 | 52* | 1 | -2 | / | / | Hep lipid conf=31;AML12 tox img=-0.63
O=C(CNC(=O)C12CC3CC(CC(C3)C1)C2)Nc1ncccc1O | / | / | 2 | / | 0 | 10 | / | /
CCC(C)Sc1cc(-c2nc3cc(C)ccn3c2NC2CCCCC2)ccc1OC (centres undefined) | / | / | -1 | / | 1 | 7 | / | /
O=C(N/N=C/c1ccc2cccc(OCc3ccccc3)c2n1)c1ccc(Br)cc1 | i | -16 | 3 | / | 0 | 8 | / | /
CCCCN(C=O)c1c(CC)nc2ccc(C(=O)N3CCCCC3)cn12 | / | / | / | / | -2 | / | / | /
OCCOc1cccc(CN2CCC(CO)(CCOc3ccccc3)CC2)c1 | i | -5 | 6 | -5 | -1 | 25* | 2 | 5
CNC(=O)c1c(NC(=O)c2cccc(C)c2)sc2c1CCC2 | i | 0 | -226 | 9 | 3 | 29* | -3 | -2

Assay outcomes as filed in PubChem BioAssay.
